The source made the active and inactive calls.
Assays:
[1] = biological target: Casein kinase I isoform delta (Homo sapiens) (UniProt P48730); experiment: Inhibition of recombinant human CK1delta (1 to 294 residues) at 10 uM using KRRRALS(p)VASLPGL as substrate measured after 40 mins in presence of [gamma33P]ATP by scintillation counting method
[2] = biological target: Serine/threonine-protein kinase TAO2 (Homo sapiens) (UniProt Q9UL54); experiment: Inhibition of human TAO2 (1 to 320 residues) using myelin basic protein as substrate measured after 40 mins in presence of [gamma33P]ATP by scintillation counting method
Homo sapiens [3] = species on record: Homo sapiens; experiment: Inhibition of recombinant full-length human PI3K p110delta/p85alpha N253S mutant at 10 uM using phosphatidylinositol-4, 5-bisphosphate as substrate measured after 40 mins by fluorescence assay
[4] = biological target: Protein kinase C beta type (Homo sapiens) (UniProt P05771); experiment: Inhibition of recombinant human PKCbeta2 (2 to end residues) at 10 uM using histone H1 as substrate measured after 40 mins in presence of [gamma33P]ATP by scintillation counting method
[5] = biological target: Serine/threonine-protein kinase PLK3 (Homo sapiens) (UniProt Q9H4B4); experiment: Inhibition of recombinant human Plk3 (19 to 301 residues) at 10 uM using casein as substrate measured after 40 mins in presence of [gamma33P]ATP by scintillation counting method
[6] = biological target: Platelet-derived growth factor receptor alpha (Homo sapiens) (UniProt P16234); experiment: Inhibition of recombinant human PDGFRalpha (550 to end residues) at 10 uM using poly(Glu, Tyr) 4:1 as substrate measured after 40 mins in presence of [gamma33P]ATP by scintillation counting method
Platelet-derived growth factor receptor alpha (Homo sapiens), sequence (P16234 whole entry): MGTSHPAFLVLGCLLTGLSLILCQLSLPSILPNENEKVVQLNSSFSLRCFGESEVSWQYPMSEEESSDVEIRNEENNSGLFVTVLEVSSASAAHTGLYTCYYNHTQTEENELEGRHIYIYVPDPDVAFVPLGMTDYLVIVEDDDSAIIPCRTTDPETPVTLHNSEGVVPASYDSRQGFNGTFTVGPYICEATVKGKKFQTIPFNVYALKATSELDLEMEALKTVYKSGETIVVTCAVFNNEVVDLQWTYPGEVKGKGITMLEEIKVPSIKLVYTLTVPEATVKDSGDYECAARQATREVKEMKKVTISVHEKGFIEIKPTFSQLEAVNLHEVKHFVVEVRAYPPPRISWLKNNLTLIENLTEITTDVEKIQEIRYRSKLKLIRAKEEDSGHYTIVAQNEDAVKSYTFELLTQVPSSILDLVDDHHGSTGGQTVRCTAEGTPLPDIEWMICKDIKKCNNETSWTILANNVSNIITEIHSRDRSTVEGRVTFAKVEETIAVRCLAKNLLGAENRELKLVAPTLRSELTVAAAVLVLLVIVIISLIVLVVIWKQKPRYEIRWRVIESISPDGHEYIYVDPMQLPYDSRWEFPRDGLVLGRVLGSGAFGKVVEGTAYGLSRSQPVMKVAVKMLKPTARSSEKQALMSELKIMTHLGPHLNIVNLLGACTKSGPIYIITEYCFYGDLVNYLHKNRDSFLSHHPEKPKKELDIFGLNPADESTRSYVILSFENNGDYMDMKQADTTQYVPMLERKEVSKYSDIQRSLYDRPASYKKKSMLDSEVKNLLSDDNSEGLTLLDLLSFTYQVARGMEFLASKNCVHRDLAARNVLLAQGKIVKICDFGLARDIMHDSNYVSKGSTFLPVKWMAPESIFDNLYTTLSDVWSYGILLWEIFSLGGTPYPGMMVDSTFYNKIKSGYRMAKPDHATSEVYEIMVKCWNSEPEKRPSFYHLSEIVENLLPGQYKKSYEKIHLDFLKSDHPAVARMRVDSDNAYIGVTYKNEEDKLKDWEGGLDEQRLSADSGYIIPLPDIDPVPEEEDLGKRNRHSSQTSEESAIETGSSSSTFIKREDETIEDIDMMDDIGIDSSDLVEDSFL

[7] = tested on: Tyrosine-protein kinase ABL1 (Homo sapiens), P00519 [Q252H]; experiment: Inhibition of recombinant human ABL Q252H mutant (27 to end residues) at 10 uM using EAIYAAPFAKKK as substrate measured after 40 mins in presence of [gamma33P]ATP by scintillation counting method
[8] = biological target: Death-associated protein kinase 2 (Homo sapiens) (UniProt Q9UIK4); experiment: Inhibition of recombinant full-length human DAPK2 at 10 uM using calmodulin as substrate measured after 40 mins in presence of [gamma33P]ATP by scintillation counting method
Death-associated protein kinase 2 (Homo sapiens), sequence (Q9UIK4 whole entry, looked up): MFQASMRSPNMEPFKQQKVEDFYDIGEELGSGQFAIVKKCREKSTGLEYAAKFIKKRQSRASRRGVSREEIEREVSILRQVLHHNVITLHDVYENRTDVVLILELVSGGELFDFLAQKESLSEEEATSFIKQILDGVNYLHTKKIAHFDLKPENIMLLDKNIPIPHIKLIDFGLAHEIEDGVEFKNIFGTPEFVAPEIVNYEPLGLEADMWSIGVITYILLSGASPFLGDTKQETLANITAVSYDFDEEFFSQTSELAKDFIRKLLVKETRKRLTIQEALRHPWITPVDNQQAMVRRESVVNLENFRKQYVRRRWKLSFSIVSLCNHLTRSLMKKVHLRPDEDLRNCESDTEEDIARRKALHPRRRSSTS

[9] = biological target: PI3K p110 delta/p85 alpha (Mus musculus) (UniProt P26450+O35904); experiment: Inhibition of recombinant full-length mouse PI3K p110delta/p85alpha at 10 uM using phosphatidylinositol-4, 5-bisphosphate as substrate measured after 40 mins by HTRF assay; assay type: protein-complex assay
[10] = biological target: Mitogen-activated protein kinase kinase kinase 2 (Homo sapiens) (UniProt Q9Y2U5); experiment: Inhibition of recombinant full-length human MEKK2 at 10 uM using myelin basic protein as substrate measured after 40 mins in presence of [gamma33P]ATP by scintillation counting method
Mitogen-activated protein kinase kinase kinase 2 (Homo sapiens), sequence (Q9Y2U5 whole entry): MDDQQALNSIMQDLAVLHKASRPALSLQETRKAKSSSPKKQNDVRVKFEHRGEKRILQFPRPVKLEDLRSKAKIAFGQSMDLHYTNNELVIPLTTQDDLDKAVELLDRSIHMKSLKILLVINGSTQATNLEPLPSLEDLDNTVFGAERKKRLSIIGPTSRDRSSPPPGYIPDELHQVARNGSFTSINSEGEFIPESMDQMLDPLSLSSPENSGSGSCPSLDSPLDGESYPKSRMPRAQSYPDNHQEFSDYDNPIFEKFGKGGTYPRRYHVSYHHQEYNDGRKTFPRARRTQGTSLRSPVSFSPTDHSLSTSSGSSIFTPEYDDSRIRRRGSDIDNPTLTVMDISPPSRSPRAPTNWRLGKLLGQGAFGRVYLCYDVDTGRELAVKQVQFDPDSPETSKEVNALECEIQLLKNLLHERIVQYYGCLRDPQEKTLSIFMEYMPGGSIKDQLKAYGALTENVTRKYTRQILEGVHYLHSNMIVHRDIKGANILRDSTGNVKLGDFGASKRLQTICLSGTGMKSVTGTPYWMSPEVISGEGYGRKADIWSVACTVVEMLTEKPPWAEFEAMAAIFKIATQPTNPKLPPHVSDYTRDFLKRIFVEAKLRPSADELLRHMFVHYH

[11] = biological target: Aurora kinase B (Homo sapiens) (UniProt Q96GD4); experiment: Inhibition of recombinant full-length human AURKB at 10 uM using AKRRRLSSLRA as substrate measured after 40 mins in presence of [gamma33P]ATP by scintillation counting method
[12] = tested on: Ribosomal protein S6 kinase beta-1 (Homo sapiens), P23443 [T412E]; experiment: Inhibition of recombinant human p70S6K T412E mutant (1 to 421 residues) at 10 uM using KKRNRTLTV as substrate measured after 40 mins in presence of [gamma33P]ATP by scintillation counting method
[13] = biological target: Serine/threonine-protein kinase 35 (Homo sapiens) (UniProt Q8TDR2); experiment: Inhibition of recombinant full length human CLIK1 at 10 uM using RSRSRSRSRSRSRSR as substrate measured after 40 mins in presence of [gamma33P]ATP by scintillation counting method
Serine/threonine-protein kinase 35 (Homo sapiens), sequence (Q8TDR2 whole entry): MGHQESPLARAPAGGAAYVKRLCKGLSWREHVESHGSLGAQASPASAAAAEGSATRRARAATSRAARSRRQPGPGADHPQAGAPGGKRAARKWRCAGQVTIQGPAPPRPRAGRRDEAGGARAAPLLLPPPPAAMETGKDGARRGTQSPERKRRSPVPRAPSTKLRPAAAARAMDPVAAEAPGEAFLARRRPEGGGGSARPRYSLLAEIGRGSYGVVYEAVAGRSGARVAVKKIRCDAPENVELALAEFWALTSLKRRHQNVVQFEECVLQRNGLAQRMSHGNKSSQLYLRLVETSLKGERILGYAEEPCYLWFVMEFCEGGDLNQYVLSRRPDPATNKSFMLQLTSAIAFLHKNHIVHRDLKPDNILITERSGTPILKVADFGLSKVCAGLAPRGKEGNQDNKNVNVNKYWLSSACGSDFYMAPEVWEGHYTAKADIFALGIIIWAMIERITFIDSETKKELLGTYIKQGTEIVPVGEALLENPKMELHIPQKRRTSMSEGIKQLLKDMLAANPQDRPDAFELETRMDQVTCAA

[14] = biological target: Tyrosine-protein kinase JAK2 (Homo sapiens) (UniProt O60674); experiment: Inhibition of recombinant human JAK2 (808 to end residues) at 10 uM using KTFCGTPEYLAPEVRREPRILSEEEQEMFRDFDYIADWC as substrate measured after 40 mins in presence of [gamma33P]ATP by scintillation counting method
[15] = biological target: BDNF/NT-3 growth factors receptor (Homo sapiens) (UniProt Q16620); experiment: Inhibition of human TrkB (455 to end residues) using poly(Glu, Tyr) 4:1 as substrate measured after 40 mins in presence of [gamma33P]ATP by scintillation counting method
BDNF/NT-3 growth factors receptor (Homo sapiens), sequence (Q16620 32-822 limits assumed): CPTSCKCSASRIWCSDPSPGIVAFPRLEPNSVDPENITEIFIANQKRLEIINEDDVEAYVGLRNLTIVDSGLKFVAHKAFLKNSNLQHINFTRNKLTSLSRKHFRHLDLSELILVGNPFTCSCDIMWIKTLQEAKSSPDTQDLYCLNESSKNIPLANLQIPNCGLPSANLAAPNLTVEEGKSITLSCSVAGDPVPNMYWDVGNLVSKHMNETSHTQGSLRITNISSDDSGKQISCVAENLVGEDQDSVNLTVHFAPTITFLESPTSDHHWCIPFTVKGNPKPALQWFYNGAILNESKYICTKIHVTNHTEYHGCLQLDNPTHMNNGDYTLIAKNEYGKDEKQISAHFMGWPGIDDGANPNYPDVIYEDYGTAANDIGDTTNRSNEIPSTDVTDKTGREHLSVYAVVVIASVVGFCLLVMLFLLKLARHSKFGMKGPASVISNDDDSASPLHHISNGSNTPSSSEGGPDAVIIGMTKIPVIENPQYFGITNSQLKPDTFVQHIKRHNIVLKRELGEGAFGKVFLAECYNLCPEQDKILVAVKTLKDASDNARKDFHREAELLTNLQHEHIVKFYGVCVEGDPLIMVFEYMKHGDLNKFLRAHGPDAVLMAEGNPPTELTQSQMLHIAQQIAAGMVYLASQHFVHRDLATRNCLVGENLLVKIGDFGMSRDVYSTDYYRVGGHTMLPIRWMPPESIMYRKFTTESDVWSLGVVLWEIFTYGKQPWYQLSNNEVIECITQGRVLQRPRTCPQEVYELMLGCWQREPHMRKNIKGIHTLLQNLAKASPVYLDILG

[16] = biological target: Bromodomain-containing protein 1 (Homo sapiens) (UniProt O95696); experiment: Binding affinity to human partial length BRD1 (E556 to A688 residues) expressed in bacterial expression system at 1 uM by BROMOscan assay
Bromodomain-containing protein 1 (Homo sapiens), sequence (O95696 whole entry, the tested form may be a part): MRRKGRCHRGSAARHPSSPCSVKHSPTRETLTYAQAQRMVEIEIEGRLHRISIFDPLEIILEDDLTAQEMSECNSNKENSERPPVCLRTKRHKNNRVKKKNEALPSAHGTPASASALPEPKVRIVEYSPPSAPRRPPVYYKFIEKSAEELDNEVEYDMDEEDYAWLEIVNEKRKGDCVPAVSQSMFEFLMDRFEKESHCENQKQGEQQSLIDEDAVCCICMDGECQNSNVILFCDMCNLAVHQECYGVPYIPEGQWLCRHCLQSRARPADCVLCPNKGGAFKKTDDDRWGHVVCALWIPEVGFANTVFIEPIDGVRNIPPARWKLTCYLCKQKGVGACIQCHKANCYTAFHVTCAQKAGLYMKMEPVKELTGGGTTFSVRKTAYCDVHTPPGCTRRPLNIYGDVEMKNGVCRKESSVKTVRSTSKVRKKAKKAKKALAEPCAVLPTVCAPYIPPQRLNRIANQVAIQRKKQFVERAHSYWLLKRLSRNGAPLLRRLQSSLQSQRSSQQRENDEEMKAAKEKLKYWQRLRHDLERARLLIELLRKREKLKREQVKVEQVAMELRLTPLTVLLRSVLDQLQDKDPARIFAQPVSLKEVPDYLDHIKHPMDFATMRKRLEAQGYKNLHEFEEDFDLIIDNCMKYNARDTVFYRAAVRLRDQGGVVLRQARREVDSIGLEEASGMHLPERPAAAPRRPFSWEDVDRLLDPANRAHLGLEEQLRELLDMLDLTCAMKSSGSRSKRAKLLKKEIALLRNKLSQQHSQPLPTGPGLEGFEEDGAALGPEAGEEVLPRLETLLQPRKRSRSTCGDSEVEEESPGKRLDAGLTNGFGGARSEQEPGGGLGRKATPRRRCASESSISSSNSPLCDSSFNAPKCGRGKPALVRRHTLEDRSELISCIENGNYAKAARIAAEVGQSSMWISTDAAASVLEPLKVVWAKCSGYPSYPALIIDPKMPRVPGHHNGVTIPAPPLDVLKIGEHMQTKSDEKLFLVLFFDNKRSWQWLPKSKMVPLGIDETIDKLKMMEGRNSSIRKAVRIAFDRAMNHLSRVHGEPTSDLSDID
How it was run: (§1)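 BROMOscan bromodomain cross-screen run by an outside service, compound at 1 µM against 32 recombinant bromodomains. Binding given as percent of control.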

Homo sapiens [17] = species on record: Homo sapiens; experiment: Inhibition of recombinant full-length human AURKA I31F mutant at 10 uM using LRRASLG as substrate measured after 40 mins in presence of [gamma33P]ATP by scintillation counting method
[18] = biological target: ATPase family AAA domain-containing protein 2 (Homo sapiens) (UniProt Q6PL18); experiment: Binding affinity to human partial length ATAD2A (Q981 to R1108 residues) expressed in bacterial expression system at 1 uM by BROMOscan assay; how it was run: as §1
[19] = biological target: Calcium/calmodulin-dependent protein kinase type 1 (Homo sapiens) (UniProt Q14012); experiment: Inhibition of recombinant human CaMK1 (2 to end residues) at 10 uM using calmodulin as substrate measured after 40 mins in presence of [gamma33P]ATP by scintillation counting method
Calcium/calmodulin-dependent protein kinase type 1 (Homo sapiens), sequence (Q14012 whole entry, looked up): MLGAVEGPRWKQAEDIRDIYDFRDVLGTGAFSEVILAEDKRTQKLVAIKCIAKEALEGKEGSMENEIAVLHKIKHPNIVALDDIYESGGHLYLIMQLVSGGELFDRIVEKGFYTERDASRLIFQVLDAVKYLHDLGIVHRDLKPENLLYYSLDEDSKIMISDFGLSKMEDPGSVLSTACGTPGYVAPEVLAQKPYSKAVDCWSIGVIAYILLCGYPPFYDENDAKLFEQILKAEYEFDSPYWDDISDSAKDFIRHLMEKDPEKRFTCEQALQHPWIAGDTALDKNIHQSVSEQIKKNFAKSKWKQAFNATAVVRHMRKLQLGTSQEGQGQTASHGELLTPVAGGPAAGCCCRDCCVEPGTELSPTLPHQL

Homo sapiens [20] = species on record: Homo sapiens; experiment: Inhibition of recombinant human ARAF Y301D/ Y302D mutant (273 to end residues) at 10 uM using myelin basic protein as substrate measured after 40 mins in presence of [gamma33P]ATP by scintillation counting method
[21] = biological target: Tyrosine-protein kinase Fer (Homo sapiens) (UniProt P16591); experiment: Inhibition of recombinant human FER (541 to end residues) at 10 uM using KKKSPGEYVNIEFG as substrate measured after 40 mins in presence of [gamma33P]ATP by scintillation counting method
[22] = biological target: Ribosomal protein S6 kinase alpha-4 (Homo sapiens) (UniProt O75676); experiment: Inhibition of recombinant human MSK2 (2 to end residues) at 10 uM using GRPRTSSFAEGKK as substrate measured after 40 mins in presence of [gamma33P]ATP by scintillation counting method
[23] = biological target: Dual specificity mitogen-activated protein kinase kinase 4 (Homo sapiens) (UniProt P45985); experiment: Inhibition of recombinant human MKK4 (34 to end residues) at 10 uM using unactive JNK1a1 as substrate measured after 40 mins in presence of [gamma33P]ATP by scintillation counting method
[24] = biological target: SRSF protein kinase 2 (Homo sapiens) (UniProt P78362); experiment: Inhibition of human SRPK2 (46 to end residues) using RSRSRSRSRSRSRSR as substrate measured after 40 mins in presence of [gamma33P]ATP by scintillation counting method
How it was run: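 Kinase panel of 422 kinases screened by Eurofins KinaseProfiler at a single test-compound concentration of 10 µM.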

CN1C[C@H](Nc2nc3cc[nH]c3c(=O)n2C)C[C@H](c2ccc3c(c2)OCCO3)C1
inactive: inhibition [1] | inhibition [2] | inhibition (Homo sapiens [3]) | inhibition [4] | inhibition [5] | inhibition [6] | inhibition [7] | inhibition [8] | inhibition [9] | inhibition [10] | inhibition [11] | inhibition [12] | inhibition [13] | inhibition [14] | inhibition [15] | Activity [16] | inhibition (Homo sapiens [17]) | Activity [18] | inhibition [19] | inhibition (Homo sapiens [20]) | inhibition [21] | inhibition [22] | inhibition [23] | inhibition [24]

— ChEMBL document CHEMBL4350961, “Discovery of Pyrrolo[3,2- d]pyrimidin-4-one Derivatives as a New Class of Potent and Cell-Active Inhibitors of P300/CBP-Associated Factor Bromodomain” (J Med Chem, 2019)
